“Also recorded” adds a separate entry of the source. Like-named read-outs stand apart in the source and are kept apart here.
What was measured:
[1] = cited from earlier work
[2] = Serum pharmacokinetics of THC and metabolites after inhaled or i.p. THC; type: in vivo, female Sprague Dawley rats
[3] = cited from earlier work; remark: listed apart in the source
[4] = tested on: female Sprague Dawley rats; assay: Locomotor activity in OpenField arena after i.p. or inhaled THC; type: in vivo, rat; details: for vertical plane entries (rearing), total: 45 minute session
Method in brief: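 Separate cohort of adult female rats (n=15): habituation session, then five vehicle or THC days, each 3 days apart. Dosing was 2 mg/kg i.p., or 10 min vapour exposure (0.25 mL of 40 or 160 mg/mL; 0.19 or 0.76 mg/kg). Rats entered the arena immediately for 45 min, n=10–15 per group. Analysis: two-way RM ANOVA (time × treatment), Sidak or Tukey post hoc.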

[5] = tested on: rodents; details: i.p. injected THC; cited from earlier work
[6] = 0.19 mg/kg vaporized/inhaled THC (0.25 mL of 40 mg/mL, 10 min exposure), serum
[7] = 0.76 mg/kg vaporized/inhaled THC (0.25 mL of 160 mg/mL, 10 min exposure), serum
[8] = 2 mg/kg THC i.p., serum, female Sprague Dawley rats
[9] = female, Sprague Dawley, rat, serum, inhaled or intranasal, 0.19 mg/kg
[10] = female, Sprague Dawley, rat, serum, inhaled or intranasal, 0.76 mg/kg
[11] = female, Sprague Dawley, rat, serum, ip, 2 mg/kg

Compound: CCCCCc1cc(O)c2c(c1)OC(C)(C)C1CCC(C(=O)O)=CC21 (stereo not shown) [THC-COOH, 11-nor-9-carboxy-delta-9-tetrahydrocannabinol]
- time detectable in the bloodstream after administration ([1]; humans): ≥ 7 days
- Cmax (maximum serum concentration) [2, 6]: 20.9 ± 4.1 ng/mL
- Cmax (maximum serum concentration) [2, 7]: 19.9 ± 2.2 ng/mL
- Cmax (maximum serum concentration) [2, 8]: 87.0 ± 21.8 ng/mL

Compound: 11-hydroxy-delta-9-tetrahydrocannabinol [11-OH-THC]
- metabolite level relative to THC ([1]; human, acute inhalation, % of THC): up to 30%
- Tmax ([2]; 0.19 mg/kg vaporized THC, time after conclusion of inhalation): 5 min
- Cmax (maximum serum concentration) [2, 6]: 14.4 ± 1.4 ng/mL
- Tmax ([2]; 0.76 mg/kg vaporized THC, time after conclusion of inhalation): 5 min
- Cmax (maximum serum concentration) [2, 7]: 35.6 ± 7.4 ng/mL
- Cmax (maximum serum concentration) [2, 8]: 84.2 ± 19.3 ng/mL
- Tmax ([2]; 2 mg/kg THC i.p., time post-injection): 20 min

Compound: CCCCCc1cc(O)c2c(c1)OC(C)(C)[C@@H]1CCC(C)=C[C@@H]21 [THC, delta-9-tetrahydrocannabinol]
- time of peak THC brain levels ([3]; after THC inhalation in males, ref 35 (Hložek et al.)): 15 min
- mean Cmax levels of THC ([3]; female Sprague Dawley rats, 5 minutes post-30 minute inhalation of 200 mg/mL THC): 303 ng/mL
- time of peak THC brain levels ([3]; ref 26 (Baglot et al.)): 30 min
- vertical plane entries (rearing), total ([4]; 0.19 mg/kg INH THC vs vehicle): Significantly reduced; also recorded: significantly decreased; also recorded: reduced rearing activity
- floor plane distance ([4]; 0.76 mg/kg inhaled THC vs vehicle, at 20 minutes): significantly higher; also recorded: slightly heightened locomotion
- horizontal distance traveled or altered thigmotaxis ([4]; 0.76 mg/kg inhaled THC, over a 45-minute period): minimal effect
- center distance travelled ([4]; 0.76 mg/kg vaporized THC vs vehicle, at 20 minutes): significantly higher; also recorded: increased center distance travelled
- vertical plane entries (rearing), total ([4]; 2 mg/kg i.p. THC vs vehicle): Significantly reduced; also recorded: significant reduction; also recorded: reduced rearing activity
- margin distance, post-hoc comparisons ([4]; vaporized THC 0.19 or 0.76 mg/kg vs vehicle): no significant post-hoc comparisons
- dose at which horizontal locomotion is affected [5]: ≥ 15 mg/kg
- plasma concentration Cmax ([1]; human clinical study at a similar dose): 73.81 ± 63.09 ng/mL
- plasma Cmax values across individual subjects ([1]; human, 6 subjects given the same dose of THC under the same regime): 70 to 280 ng/mL
- mean Cmax of THC ([1]; human, acute THC inhalation, whole blood, lowest mean across studies): 4 ng/mL
- mean Cmax ranges in clinical studies ([1]; human, smoked or vaped cannabis at similar doses): 4 to 162 ng/mL
- Vss (volume of distribution at steady state) ([2]; 0.19 mg/kg vaporized): 8.6 L/kg
- Vss (volume of distribution at steady state) ([2]; 0.76 mg/kg vaporized): 24.4 L/kg
- AUC(0-inf) [2, 9]: 87 ng·h/mL
- CL/F [2, 9]: 38.3 mL/min/kg
- Cmax [2, 9]: 43.3 ng/mL
- Tmax [2, 9]: 10 min
- Vd/F [2, 9]: 7.4 L/kg
- half-life [2, 9]: 132 min
- k el [2, 9]: 8.33e-05 s⁻¹
- AUC(0-inf) [2, 10]: 94.4 ng·h/mL
- CL/F [2, 10]: 142 mL/min/kg
- Cmax [2, 10]: 71.6 ng/mL
- Tmax [2, 10]: 5 min
- Vd/F [2, 10]: 33 L/kg
- half-life [2, 10]: 162 min
- k el [2, 10]: 8.33e-05 s⁻¹
- AUC(0-inf) [2, 11]: 364 ng·h/mL
- CL/F [2, 11]: 91.7 mL/min/kg
- Cmax [2, 11]: 108 ng/mL
- Tmax [2, 11]: 10 min
- Vd/F [2, 11]: 26.9 L/kg
- half-life [2, 11]: 204 min
- k el [2, 11]: 5.56e-05 s⁻¹
- fold-change of Cmax values ([2]; increasing inhaled THC dose from 0.19 mg/kg to 0.76 mg/kg): 1.6 fold

From paper PMC10979821 (Current pharmaceutical design, 2023)
